From PubChem
RBBP9 inh: blocks human serine hydrolase RBBP9; O75884; recombinant RBBP9, FP-Rh probe fluorescence polarization; inhibition, % at 7.94 µM; 220,000 tested, 0.2% active; AID 1515;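 active = inhibition above the campaign mean of all tested compounds plus 3 SD, cut at about 14% in these data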
Target sequence (O75884 whole entry, looked up): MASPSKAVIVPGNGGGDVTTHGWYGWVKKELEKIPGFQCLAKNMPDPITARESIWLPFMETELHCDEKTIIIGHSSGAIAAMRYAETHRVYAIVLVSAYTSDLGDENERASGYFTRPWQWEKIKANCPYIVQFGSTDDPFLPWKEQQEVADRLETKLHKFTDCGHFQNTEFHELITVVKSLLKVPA
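system = RBBP9 protein | input = RBBP9 at 2.5 µM in dispensed solution, before mixing | measured by = fluorescence polarization (mP), excitation 525 nm, emission 598 nm | incubation = enzyme-compound preincubation 30 min, then probe labeling 45 min, 25 °C | buffer or medium = Tris-NaCl-Pluronic buffer, pH 8.0 | compound = single dose 7.94 µM | also added = FP-Rh probe, 375 nM dispensing solution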
PME-1 inh: PME-1 (human) inhibition; Q9Y570; 320,000 tested, 0.53% active; AID 2130; recombinant PME-1, FP-Rh probe fluorescence polarization; inhibition, % at 5.9 µM;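 active = inhibition above the campaign mean of all compounds plus 3 SD, cut at about 26% in these data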;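 also: competitive labeling of PME-1 active site by serine hydrolase directed probe; inhibitors block probe labeling so polarization falls and inhibition rises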
Fam108B inh: counter-screen for RBBP9 inhibitors: inhibitors of mouse Fam108B | recombinant Fam108B, FP-Rh probe fluorescence polarization | inhibition, % at 9.51 µM | AID 1947 | 300,000 tested, 0.33% active;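 active = inhibition above the screen mean inhibition plus 3 SD, computed separately per campaign, cut at about 18% in these data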;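 also: inhibitors lower polarization as less probe binds the enzyme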
GSTO1 inh: counter-screen for RBBP9 inhibitors: inhibitors of human GSTO1; 300,000 tested, 1.1% active; recombinant GSTO1, activity-based probe fluorescence polarization; inhibition, % at 5.96 µM; P78417;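 active = inhibition above the campaign mean inhibition plus 3 SD, cut at about 35% in these data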
PRMT1 FP inh: blocks human protein arginine methyltransferase 1. inhibition, % at 2.79 µM. AID 652257. 370,000 tested, 1.3% active. recombinant PRMT1, activity-based probe fluorescence polarization. Q99873;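 active = inhibition above about 21% made by adding two undisclosed values, limit read from the data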
Target sequence (Q99873 whole entry, looked up): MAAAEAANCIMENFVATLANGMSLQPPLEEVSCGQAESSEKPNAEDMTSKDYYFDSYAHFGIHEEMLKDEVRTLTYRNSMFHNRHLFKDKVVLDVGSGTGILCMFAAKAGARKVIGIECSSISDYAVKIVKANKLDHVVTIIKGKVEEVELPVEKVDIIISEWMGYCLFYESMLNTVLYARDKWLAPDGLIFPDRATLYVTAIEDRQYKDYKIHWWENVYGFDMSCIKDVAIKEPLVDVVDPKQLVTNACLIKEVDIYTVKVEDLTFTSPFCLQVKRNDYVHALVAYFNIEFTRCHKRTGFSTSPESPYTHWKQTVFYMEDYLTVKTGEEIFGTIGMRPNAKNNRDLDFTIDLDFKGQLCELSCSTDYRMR
PAD4 FP inh: PAD4 (human) enzyme inhibition. recombinant PAD4, RCA probe fluorescence polarization. inhibition, % at 6.36 µM. 330,000 tested, 0.41% active;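 active = percent inhibition above a cutoff equal to the mean of all tested compounds plus 3 SD, cut at about 15% in these data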
PAD4 FP conf: confirmation of human PAD4 inhibitors; shares compounds with PAD4 FP inh; recombinant PAD4, RCA probe fluorescence polarization; inhibition, % at 6.36 µM; 1,200 tested, 28% active; AID 488796;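 active = mean inhibition across replicates above the hit cutoff set by the earlier primary screen, cut at about 15% in these data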;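 also: inhibitors block active-site labeling by the probe so polarization falls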
Numbers stand for hits; . = inactive; / = no result shown. This is a sample that favours compounds with a hit; in the whole collection about 2.3% have one here.

SMILES	RBBP9 inh	PME-1 inh	Fam108B inh	GSTO1 inh	PRMT1 FP inh	PAD4 FP inh	PAD4 FP conf
CC(=O)Nc1ccc2ccccc2c1	.	.	.	.	/	.	/
Cc1ccc(N2C(=O)N(CC(=O)N3CCOCC3)C(=O)C2C)cc1 (stereo not drawn)	.	.	.	.	.	.	/
COc1ccc(NC(C)=O)cc1S(=O)(=O)NCCc1ccccn1	/	.	/	/	.	.	/
Cc1cc2ncn(-c3ncccc3[N+](=O)[O-])c2cc1C	/	.	.	.	.	87	.
COc1ccc(OC)c(/C=N/Nc2nncn2/N=C/c2cc(OC)ccc2OC)c1	.	.	.	.	.	21	.
CN(CC(=O)NCc1cccs1)S(=O)(=O)c1cccc2cccnc12	.	.	.	.	.	.	/
CC(=O)C[C@H](O)CC(=O)[C@H]1OC(=O)CC/C=C\Cc2ccccc21	/	.	/	/	.	22	.
N#CCCN(C(=O)Cn1nc(C(=O)O)c2ccccc2c1=O)c1ccccc1	/	.	.	.	.	103.0	.
Cc1cc(=O)n(C2CCS(=O)(=O)C2)[nH]1 (stereo not drawn)	.	.	.	74	.	80	.
CC(c1ccco1)N(C(=O)c1ccc(C(F)(F)F)cc1)c1ccccn1 (stereo not drawn)	.	.	.	.	.	.	/
COCCCn1c(=S)[nH]c2c(sc3ccccc32)c1=O	.	.	.	.	.	18	.
Cc1ccc2nc(N3CC(C)OC(C)C3)nc(-c3ccccc3)c2c1 (stereo not drawn)	/	.	.	.	.	.	/
Cc1ccccc1C(=O)N1CCC(C(=O)Nc2ccc(C)c(S(=O)(=O)N3CCCCC3)c2)CC1	/	.	/	/	.	.	/
COc1cc(NC(=S)NCc2ccc(S(N)(=O)=O)cc2)c(OC)cc1Cl	.	.	.	.	.	.	/
O=C(Nc1nc(-c2ccc(S(=O)(=O)N3CCOCC3)cc2)cs1)c1ccccc1	.	.	.	.	.	15.1	19.2
COC(=O)c1cccc(NC(=O)CSc2nc(O)c(-c3ccccc3)c(=O)[nH]2)c1	.	.	.	.	.	17.6	20.3
COc1cc(-c2nc(C(=O)NC3CCCCC3)cc3c2[nH]c2ccccc23)cc(OC)c1OC	/	.	.	.	.	15.9	15.6
O=C(CN(C(=O)c1csnn1)c1ccccc1Cl)NC1CCCC1	/	.	.	.	.	.	/
COc1cccc(/C=N/NC(=O)N/N=C/c2cccc(OC)c2O)c1O	/	.	.	.	.	.	/
O=[N+]([O-])c1c(Nc2ccc(O)cc2)cc(Cl)c2nonc12	/	.	.	.	77	22	.
COc1ccccc1C1CC(c2cccs2)=Nc2ccccc2S1 (stereo not drawn)	.	.	.	.	80.8	22.7	.
Cc1ccc(NC2=C(NCCO)C(=O)c3ccccc3C2=O)cc1	.	.	.	49	.	40	.
COc1cc(/C=N/Nc2nncn2/N=C/c2ccc(O)c(OC)c2)ccc1O	.	.	.	.	.	43	.
CCn1c(-c2cc(Br)cc(OC)c2O)nc2cc(S(=O)(=O)N(C)C)ccc21	.	.	.	.	.	17.6	22.0
CC1=NN(c2ccc(S(=O)(=O)O)cc2Cl)C(=O)C1	.	.	.	.	.	.	/
SMILES	RBBP9 inh	PME-1 inh	Fam108B inh	GSTO1 inh	PRMT1 FP inh	PAD4 FP inh	PAD4 FP conf
Cc1ccc2c(c1)cc(CN(Cc1cccs1)C(=O)c1ccco1)c1nnnn12	.	.	.	.	.	30	.
COc1ccc(CCN2C(=O)CC(Nc3ccc(N4CCOCC4)cc3)C2=O)cc1OC (stereo not drawn)	.	.	.	.	.	20	19
CCC(=O)N(Cc1cc(=O)[nH]c2ccccc12)c1ccc(C)cc1	.	.	.	.	.	15.4	.
CCc1ccc(S(=O)(=O)Nc2cc(SCC(=O)O)c(O)c3ccccc23)cc1	.	.	.	84	77	26	.
CN(C(=S)NC(=O)C12CC3CC(CC(C3)C1)C2)c1ccc(O)cc1	/	/	/	/	26	24	.
COc1ccc(S(=O)(=O)N(C)C[C@H]2OCCCC[C@H](C)Oc3ccc(NC(=O)Nc4ccc(F)cc4)cc3C(=O)N([C@H](C)CO)C[C@H]2C)cc1	/	/	/	/	.	/	/
CCCc1nc2c(=O)n(C)c(=O)nc-2n(C)n1	.	/	/	/	.	/	/
CCc1cc(SC#N)cc(CC)c1NC(=O)CCl	.	.	.	71.1	.	16.0	.
COc1ccc(C(C(=O)NC2CCCC2)N(C(=O)c2ccco2)c2cccc(C(C)=O)c2)cc1OC (stereo not drawn)	/	.	.	.	.	.	/
CCCCCCOc1ccc(N2C(=O)CC(N3CCC(C(=O)OCC)CC3)C2=O)cc1 (stereo not drawn)	.	.	.	.	.	.	/
Nc1ccc(N2CCN(CCCCN3C(=O)C4CCCN4C3=O)CC2)cc1 (stereo not drawn)	.	.	.	.	.	65	.
CC(C)OC(=O)CC(=O)CSc1nc2c(cc1C#N)CCC2	.	.	.	.	.	.	/
CC1CCN(C(=O)Cn2c(=O)n(Cc3ccco3)c(=O)c3sccc32)CC1	/	.	.	.	.	.	/
O=C(COC(=O)C12CC3CC(CC(O)(C3)C1)C2)Nc1ccccc1OC(F)F	.	.	.	.	.	.	/
CC(C)[C@H](NC(=O)c1ccco1)C(=O)OCC(=O)N(C)c1ccccc1	.	.	.	.	.	.	/
O=C(N[C@H](C(=O)N1CCC[C@H]1C(=O)NC1CCCC1)C1CCCCC1)c1ccccn1	/	/	/	/	.	/	/
Nc1ccc(-c2c3ccc(=O)cc-3oc3cc(O)ccc23)c(C(=O)O)c1	/	.	/	/	/	21	.
CC(=O)c1ccc(NC(=S)NNC(=O)c2ccccc2[N+](=O)[O-])cc1	.	.	.	.	.	.	/
Cc1cc(C)c(NC(=O)COC(=O)C2CCCCC2)c(C)c1	/	.	/	/	.	.	/
Cc1ccc(-c2nc(NC(=O)CSc3nnc(C)s3)ns2)cc1	.	.	.	.	.	.	/
CN(CCO)S(=O)(=O)c1ccc2c(c1)C(=NO)c1cc(S(=O)(=O)N(C)CCO)ccc1-2	.	.	.	.	.	14.8	.
O=C(CSc1nnc(Cn2nnc3ccccc32)o1)N(Cc1ccc(Cl)cc1)c1ccccc1	.	.	.	.	.	.	/
Cc1ccc(C2=NN=C(NC(=O)CSc3nc(C)cc(C)n3)SC2)cc1	.	.	.	.	91	71	68
Cc1ccc(O)c(CNc2cccc3cccnc23)c1	.	.	.	.	.	.	/
Cc1nonc1OC(C)CNc1ccc([N+](=O)[O-])cc1 (stereo not drawn)	.	.	.	.	.	56.0	.
Cc1no[n+]([O-])c1COc1cccc(/C=N/Nc2nncn2N)c1	.	.	.	.	.	32	.
O=C(COc1ccc(Cl)cc1)NCCSCc1ccccc1Cl	.	.	.	.	.	.	/
